# Measurements from ChEMBL document CHEMBL4257556, “Novel 1,3,4-thiadiazole-chalcone hybrids containing catechol moiety: synthesis, antioxidant activity, cytotoxicity and DNA interaction studies” (Medchemcomm, 2018).
# The source made the active and inactive calls. No cut-off for these calls is given here.
# Columns and labels:
# [1] = Antioxidant activity assessed as DPPH free radical scavenging activity after 30 mins; format: functional
# Summary of the method: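 DPPH (0.05 mM in methanol) mixed with equal volume of compound (DMSO solution diluted in methanol), kept in dark at room temperature 30 min; absorbance at 517 nm, methanol control, ascorbic acid positive control. IC50 = concentration giving 50% of maximum scavenging; mean ± SD of independent triplicate experiments.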
# [2] = system: HeLa; experiment: Cytotoxicity against human HeLa cells assessed as decrease in cell survival after 72 hrs by MTT assay; format: functional, cell-based
# Summary of the method: (§1)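 HeLa (2000/well), A549 and MRC-5 (5000/well) seeded 20 h before treatment; HL-60 (7000/well) 2 h before. Five concentrations (6.25–100 μM or 3.125–50 μM) from 5 mM DMSO stocks, final DMSO ≤1%, 72 h; survival by MTT. Cisplatin positive control; three independent experiments in triplicate.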
# [3] = system: HL-60; experiment: Cytotoxicity against human HL60 cells assessed as decrease in cell survival after 72 hrs by MTT assay; format: functional, cell-based; conditions: HL-60, 72 h; summary of the method: as §1
# [4] = system: A549; experiment: Cytotoxicity against human A549 cells assessed as decrease in cell survival after 72 hrs by MTT assay; format: functional, cell-based; conditions: A549, 72 h; summary of the method: as §1
# [5] = system: MRC5; experiment: Cytotoxicity against human MRC5 cells assessed as decrease in cell survival after 72 hrs by MTT assay; format: cell-based; conditions: MRC5, 72 h; summary of the method: as §1
# [6] = system: HeLa; experiment: Prooxidant activity in human HeLa cells assessed as increase in H2O2-induced reactive oxygen species at 10 uM preincubated for 24 hrs followed by H2O2 addition and measured after 30 mins by dichlorofluorescein dye-based flow cytometric method; format: functional, cell-based
# Summary of the method: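 HeLa cells pretreated 24 h with 10 μM compound, washed, loaded with 30 μM DCFH-DA in PBS 45 min at 37 °C. One portion read directly (endogenous ROS); other portion exposed to 10 mM H2O2 30 min at 37 °C. DCF green fluorescence by flow cytometry, 20 000 events per sample; mean ± SD of two independent experiments.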
# [7] = system: HeLa; experiment: Cell cycle arrest in human HeLa cells assessed as accumulation at sub-G1 phase at IC50 and 2 times IC50 after 24 hrs by propidium iodide staining-based flow cytometric method; format: functional
# Summary of the method: (§2)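 HeLa cells treated 24 h at IC50 or 2×IC50 (from 72 h assay), fixed in 70% ethanol, stored at –20 °C ≥1 week, RNase A 30 min 37 °C, propidium iodide stained; flow cytometry, 10 000 gated events. Mean ± SD of three independent experiments; one-way ANOVA with Dunnett's post-test, p < 0.05.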
# [8] = system: HeLa; experiment: Cell cycle arrest in human HeLa cells assessed as accumulation at G2/M phase at 2 times IC50 after 24 hrs by propidium iodide staining-based flow cytometric method; format: functional; summary of the method: as §2
# [9] = system: HeLa; experiment: Cell cycle arrest in human HeLa cells assessed as accumulation at sub-G1 phase at 2 times IC50 after 24 hrs in presence of caspase-3 inhibitor Z-DEVD-FMK by propidium iodide-staining based flow cytometric method; format: functional
# Summary of the method: (§3)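 HeLa cells pretreated 2 h with 40 μM peptide caspase inhibitor (Z-DEVD-FMK caspase-3, Z-IETD-FMK caspase-8 or Z-LEHD-FMK caspase-9), then exposed to 2×IC50 compound; subG1 fraction by propidium iodide flow cytometry, compared with samples lacking inhibitor.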
# [10] = system: HeLa; experiment: Cell cycle arrest in human HeLa cells assessed as accumulation at sub-G1 phase at 2 times IC50 after 24 hrs in presence of caspase-9 inhibitor Z-LEHD-FMK by propidium iodide-staining based flow cytometric method; format: functional; summary of the method: as §3
# [11] = system: HeLa; experiment: Cell cycle arrest in human HeLa cells assessed as accumulation at sub-G1 phase at 2 times IC50 after 24 hrs in presence of caspase-8 inhibitor Z-IETD-FMK by propidium iodide-staining based flow cytometric method; format: functional; summary of the method: as §3
# [12] = system: HeLa; experiment: Downregulation of MMP2 gene expression in human HeLa cells at 10 uM after 24 hrs by RT-qPCR method; format: functional, cell-based
# [13] = system: HeLa; experiment: Downregulation of TIMP3 gene expression in human HeLa cells at 10 uM after 24 hrs by RT-qPCR method; format: functional, cell-based
# [14] = system: HeLa; experiment: Upregulation of MMP9 gene expression in human HeLa cells at 10 uM after 24 hrs by RT-qPCR method; format: functional, cell-based
# [15] = system: HeLa; experiment: Downregulation of VEGFA gene expression in human HeLa cells at 10 uM after 24 hrs by RT-qPCR method; format: functional, cell-based
# [16] = system: EA.hy 926; experiment: Antiangiogenic activity in human EAhy926 cells assessed as inhibition of tubular structures formation at IC20 after 20 hrs by inverted phase-contrast microscopic method; format: functional, cell-based
# [17] = system: HeLa; experiment: Downregulation of miR-21 expression in human HeLa cells at 10 uM after 24 hrs by RT-qPCR method; format: functional, cell-based
# [18] = system: HeLa; experiment: Downregulation of miR-155 expression in human HeLa cells at 10 uM after 24 hrs by RT-qPCR method; format: functional, cell-based
# [19] = system: HeLa; experiment: Downregulation of miR-133b expression in human HeLa cells at 10 uM after 24 hrs by RT-qPCR method; format: functional, cell-based
# [20] = system: HeLa; experiment: Upregulation of miR-206 expression in human HeLa cells at 10 uM after 24 hrs by RT-qPCR method; format: functional, cell-based
# [21] = system: Calf thymus DNA; experiment: Binding affinity to calf thymus DNA at 10 to 40 uM after 90 mins by UV/visible spectrophotometric analysis; format: nucleic-acid assay; conditions: Bos taurus
# Summary of the method: (§4)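 CT-DNA stock in 10 mM Tris-HCl pH 7.9 (A260/A280 1.89–2.01; concentration from ε260 6600 M–1 cm–1). Compound (10, 20 or 40 μM) plus CT-DNA (95 μM) in 40 mM bicarbonate pH 8.4, 37 °C 90 min; spectra 200–800 nm. Hyper/hypochromism at 259 nm from bound versus summed free compound and DNA extinction; triplicate.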
# [22] = system: Calf thymus DNA; experiment: Binding affinity to calf thymus DNA assessed as hypochromism at 10 to 20 uM after 90 mins by UV/visible spectrophotometric analysis; format: nucleic-acid assay; conditions: Bos taurus; summary of the method: as §4
# [23] = system: Calf thymus DNA; experiment: Binding affinity to calf thymus DNA after 90 mins by spectroscopic titration method; format: nucleic-acid assay; conditions: Bos taurus
# Summary of the method: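 Compound fixed at 40 μM titrated with CT-DNA (2.2–13 × 10–5 M) in 40 mM bicarbonate pH 8.4 after 90 min at 37 °C; absorbance at 259 nm per DNA level. Kb from slope/intercept ratio of [DNA]/(εa–εf) versus [DNA] plot; triplicate assays.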
# [24] = system: Calf thymus DNA; experiment: Displacement of Hoechst 33258 from calf thymus DNA assessed as fluorescence intensity of compound-DNA complex at 22 uM by fluorescence spectrophotometric analysis relative to control; format: nucleic-acid assay; conditions: Bos taurus
# Summary of the method: (§5)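 CT-DNA 100 μM (per phosphate) in 40 mM bicarbonate pH 8.4 pretreated 20 min with Hoechst 33258 (28 μM final), then compound added stepwise. Excitation 350 nm, emission 390–550 nm, read at 444 nm, 10 nm slits; H–DNA as control. Quenching constant K by Stern–Volmer, I0/I versus r = [compound]/[DNA]; triplicate.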
# [25] = system: Calf thymus DNA; experiment: Displacement of Hoechst 33258 from calf thymus DNA assessed as quenching constant by fluorescence spectrophotometric analysis; format: nucleic-acid assay; conditions: Bos taurus; summary of the method: as §5
# [26] = system: MRC5; experiment: Induction of DNA damage in human MRC5 cells assessed as formation of DNA breaks at 25 uM after 24 hrs by comet assay relative to control; format: functional
# Summary of the method: (§6)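 MRC-5 cells exposed 24 h to 3.125–25 μM compound; DNA damage scored as % tail DNA (tail intensity) by comet assay. PBS negative control; H2O2 50 μM 5 min in-gel positive control. Triplicate, repeated twice; mean ± SD.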
# [27] = system: MRC5; experiment: Induction of DNA damage in human MRC5 cells assessed as formation of DNA breaks after 24 hrs by comet assay; format: functional, cell-based; summary of the method: as §6
# [28] = system: DNA; experiment: Induction of Escherichia coli pUC19 DNA cleavage after 90 mins by agarose gel electrophoresis method; format: nucleic-acid assay
# Summary of the method: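 Plasmid pUC19 (from E. coli XL1 blue; 460 ng, 12 nM) incubated with compound (0.05–0.4 mM; from 2 mM DMSO stock) in 20 μL 40 mM bicarbonate pH 8.4 at 37 °C for 90 min; 1% agarose gel in TAE at 80 V, ethidium bromide staining, UV at 312 nm; supercoiled/nicked/linear forms scored.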
# [29] = system: DNA; experiment: Reversal of Fe2+-induced Escherichia coli pUC19 DNA cleavage at 1:1 compound to Fe2+ mole ratio after 90 mins by agarose gel electrophoresis method; format: functional
# Summary of the method: (§7)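 Compound (4 μL of 2 mM) preincubated with FeSO4 (1 or 2 μL of 8 mM; compound:Fe 1:1 or 1:2) in bicarbonate buffer 60 min at 37 °C, then pUC19 added for another 90 min; products resolved on 1% agarose gel, ethidium bromide stained.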
# [30] = system: DNA; experiment: Reversal of Fe2+-induced Escherichia coli pUC19 DNA cleavage at 1:2 compound to Fe2+ mole ratio after 90 mins by agarose gel electrophoresis method; format: functional; summary of the method: as §7
structure (smiles),measurement,setting,value
O=C(/C=C/c1ccc(C(=O)Nc2nnc(-c3ccc(O)c(O)c3)s2)cc1)c1ccc([N+](=O)[O-])cc1,IC50,[1],14 µM
same,IC50,[2],54.8 µM
same,IC50,[3],11.2 µM
same,IC50,[4],128 µM
same,IC50,[5],39.4 µM
Cc1ccccc1C(=O)C=Cc1ccc(C(=O)Nc2nnc(-c3ccc(O)c(O)c3)s2)cc1,IC50,[1],11.7 µM
same,IC50,[2],9.12 µM
same,IC50,[3],7.62 µM
same,IC50,[4],21.8 µM
same,IC50,[5],18.6 µM
O=C(Nc1nnc(-c2ccc(O)c(O)c2)s1)c1ccc(/C=C/C(=O)c2cccc3cc4ccccc4cc23)cc1,IC50,[1],13.5 µM
same,IC50,[2],11 µM
same,IC50,[3],6.92 µM
same,IC50,[4],23.2 µM
same,IC50,[5],21.2 µM
Cc1ccc(C(=O)/C=C/c2ccc(C(=O)Nc3nnc(-c4ccc(O)c(O)c4)s3)cc2)cc1,IC50,[1],11.8 µM
same,IC50,[2],11.2 µM
same,IC50,[3],8.44 µM
same,IC50,[4],26.4 µM
same,IC50,[5],33.7 µM
O=C1O[C@H]([C@@H](O)CO)C(O)=C1O [ASCORBIC ACID],IC50,[1],20.2 µM
COc1ccc(C(=O)/C=C/c2ccc(C(=O)Nc3nnc(-c4ccc(O)c(O)c4)s3)cc2)cc1,IC50,[1],17.9 µM
same,IC50,[2],57.6 µM
same,IC50,[3],16.4 µM
same,IC50,[4],89.1 µM
same,IC50,[5],81.3 µM
COc1cccc(C(=O)/C=C/c2ccc(C(=O)Nc3nnc(-c4ccc(O)c(O)c4)s3)cc2)c1,IC50,[1],10.3 µM
same,Activity,[6],Active
same,IC50,[2],9.98 µM
same,IC50,[3],9.92 µM
same,IC50,[4],92.1 µM
same,IC50,[5],42.5 µM
same,Activity,[7],Active
same,Activity,[8],Active
same,Activity,[9],inactive
same,Activity,[10],inactive
same,Activity,[11],inactive
same,Activity,[12],Active
same,Activity,[13],Active
same,Activity,[14],Active
same,Activity,[15],Active
same,inhibition,[16],Active
same,Activity,[17],inactive
same,Activity,[18],Active
same,Activity,[19],Active
same,Activity,[20],Active
same,Activity,[21],Active
same,Activity,[22],2.4%
same,Kb,[23],0.71 ×10³ /M
same,Activity,[24],55%
same,K,[25],3.95
same,Activity,[26],20%
same,Activity,[27],Dose-dependent effect
same,Activity,[28],inactive
same,Activity,[29],Active
same,Activity,[30],Active
COc1ccccc1C(=O)C=Cc1ccc(C(=O)Nc2nnc(-c3ccc(O)c(O)c3)s2)cc1,IC50,[1],9.76 µM
same,IC50,[2],10.2 µM
same,IC50,[3],12 µM
same,IC50,[4],50.2 µM
same,IC50,[5],48 µM
O=C(Nc1nnc(-c2ccc(O)c(O)c2)s1)c1ccc(C=CC(=O)c2ccccc2F)cc1,IC50,[1],13.9 µM
same,IC50,[2],11.1 µM
same,IC50,[3],8.88 µM
same,IC50,[4],46.9 µM
same,IC50,[5],39.6 µM
O=C(/C=C/c1ccc(C(=O)Nc2nnc(-c3ccc(O)c(O)c3)s2)cc1)c1ccc(F)cc1,IC50,[1],17.8 µM
same,IC50,[2],17.8 µM
same,IC50,[3],10.6 µM
same,IC50,[4],89.3 µM
same,IC50,[5],45.8 µM
O=C(/C=C/c1ccc(C(=O)Nc2nnc(-c3ccc(O)c(O)c3)s2)cc1)c1ccc(Br)cc1,IC50,[1],18 µM
same,IC50,[2],40.2 µM
same,IC50,[3],9.74 µM
same,IC50,[4],87.7 µM
same,IC50,[5],38.2 µM
